Here are results for 13 compounds from ChEMBL document CHEMBL1275348, “Design, synthesis, and evaluation of duocarmycin O-amino phenol prodrugs subject to tunable reductive activation” (J Med Chem, 2010).

Data set [1] has as its system L1210. The data set is described as follows: Cytotoxicity against mouse L1210 cells. Type of data set: functional, cell-based.
For data set [2], the system named is L1210. Put plainly: Antitumor activity against mouse L1210 cells xenografted in DBA/2J mouse assessed as mean survival period at 100 mg/kg, ip administered 3 times on day 1, 5 and 9 postimplantation. Particulars: route intraperitoneal. Type of data set: functional. In short, it runs like this:
(§1)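 Syngeneic L1210 leukemia cells (1 × 10^6) were injected i.p. into DBA/2J mice on day 0. Ten mice were randomly assigned per treatment or vehicle group. Compounds were formulated in 30% DMSO plus 0.7% glucose solution and injected i.p. on days 1, 5 and 9. Animals were monitored daily and weighed three times weekly, with the study running 120 days.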

For data set [3], the system named is L1210. The data set is described as follows: Antitumor activity against mouse L1210 cells xenografted in DBA/2J mouse assessed as mean survival period at 50 mg/kg, ip administered 3 times on day 1, 5 and 9 postimplantation. The format is functional. Particulars: route intraperitoneal. In short, it runs like this:
as §1

Data set [4] concerns L1210. The data set is described as follows: Antitumor activity against mouse L1210 cells xenografted in DBA/2J mouse assessed as mean survival period at 250 mg/kg, ip administered 3 times on day 1, 5 and 9 postimplantation. As to conditions: route intraperitoneal. The format is functional. In short, it runs like this: as §1
The test system of data set [5] is L1210. Put plainly: Antitumor activity against mouse L1210 cells xenografted in DBA/2J mouse assessed as mean survival period at 500 mg/kg, ip administered 3 times on day 1, 5 and 9 postimplantation. Particulars: route intraperitoneal. Type of data set: functional. In outline: as §1
Data set [6] concerns L1210. Put plainly: Antitumor activity against mouse L1210 cells xenografted in DBA/2J mouse at 50 mg/kg, ip administered 3 times on day 1, 5 and 9 postimplantation relative to control. The format is functional. As to conditions: route intraperitoneal. In short, it runs like this:
as §1

The test system of data set [7] is L1210. Put plainly: Antitumor activity against mouse L1210 cells xenografted in DBA/2J mouse at 250 mg/kg, ip administered 3 times on day 1, 5 and 9 postimplantation relative to control. Particulars: route intraperitoneal. Type of data set: functional. In short, it runs like this:
as §1

Data set [8] relates to L1210. Put plainly: Antitumor activity against mouse L1210 cells xenografted in DBA/2J mouse at 500 mg/kg, ip administered 3 times on day 1, 5 and 9 postimplantation relative to control. The format is functional. Particulars: route intraperitoneal. In outline:
as §1

Data set [9] relates to L1210. Put plainly: Antitumor activity against mouse L1210 cells xenografted in DBA/2J mouse assessed as survival at 50 mg/kg, ip administered 3 times on day 1, 5 and 9 postimplantation. The format is functional, organism-based. In short, it runs like this: as §1
Data set [10] concerns L1210. The data set is described as follows: Antitumor activity against mouse L1210 cells xenografted in DBA/2J mouse assessed as survival at 100 mg/kg, ip administered 3 times on day 1, 5 and 9 postimplantation. Type of data set: functional, organism-based. In outline: as §1
In data set [11] the test system is L1210. The data set is described as follows: Antitumor activity against mouse L1210 cells xenografted in DBA/2J mouse at 100 ug/kg, ip administered 3 times on day 1, 5 and 9 postimplantation relative to control. As to conditions: route intraperitoneal.
For data set [12], the system named is L1210. The data set is described as follows: Antitumor activity against mouse L1210 cells xenografted in DBA/2J mouse assessed as mean survival period at 10 mg/kg, ip administered 3 times on day 1, 5 and 9 postimplantation. Type of data set: functional. As to conditions: route intraperitoneal. In short, it runs like this: as §1
Data set [13] has as its system L1210. Put plainly: Antitumor activity against mouse L1210 cells xenografted in DBA/2J mouse assessed as mean survival period at 30 mg/kg, ip administered 3 times on day 1, 5 and 9 postimplantation. Type of data set: functional. Particulars: route intraperitoneal. In outline: as §1
Data set [14] deals with L1210. The data set is described as follows: Antitumor activity against mouse L1210 cells xenografted in DBA/2J mouse assessed as mean survival period at 60 mg/kg, ip administered 3 times on day 1, 5 and 9 postimplantation. Type of data set: functional. Particulars: route intraperitoneal. In outline:
as §1

Data set [15] relates to L1210. Put plainly: Antitumor activity against mouse L1210 cells xenografted in DBA/2J mouse at 10 mg/kg, ip administered 3 times on day 1, 5 and 9 postimplantation relative to control. Type of data set: functional. Particulars: route intraperitoneal. In short, it runs like this:
(§2)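 DBA/2J mice received syngeneic L1210 cells (1 × 10^6) i.p. on day 0. Groups of ten mice were randomised to drug or vehicle. Dosing was i.p. on days 1, 5 and 9 in 30% DMSO plus 0.7% glucose solution. Animals were checked daily and weighed three times per week. The study ran 120 days, with survival compared against untreated controls.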

Data set [16] relates to L1210. The data set is described as follows: Antitumor activity against mouse L1210 cells xenografted in DBA/2J mouse at 30 mg/kg, ip administered 3 times on day 1, 5 and 9 postimplantation relative to control. The format is functional. Particulars: route intraperitoneal. In short, it runs like this: as §2
Data set [17] has as its system L1210. Put plainly: Antitumor activity against mouse L1210 cells xenografted in DBA/2J mouse at 60 ug/kg, ip administered 3 times on day 1, 5 and 9 postimplantation relative to control. Particulars: route intraperitoneal.
The test system of data set [18] is L1210. Put plainly: Antitumor activity against mouse L1210 cells xenografted in DBA/2J mouse assessed as mean survival period at 200 mg/kg, ip administered 3 times on day 1, 5 and 9 postimplantation. The format is functional. As to conditions: route intraperitoneal. In outline: as §1
The subject of data set [19] is L1210. Put plainly: Antitumor activity against mouse L1210 cells xenografted in DBA/2J mouse at 200 mg/kg, ip administered 3 times on day 1, 5 and 9 postimplantation relative to control. The format is functional. As to conditions: route intraperitoneal. In short, it runs like this: as §1
Data set [20] relates to L1210. Put plainly: Antitumor activity against mouse L1210 cells xenografted in DBA/2J mouse assessed as survival at 10 mg/kg, ip administered 3 times on day 1, 5 and 9 postimplantation. The format is functional, organism-based. In short, it runs like this: as §1
Data set [21] has as its system L1210. The data set is described as follows: Antitumor activity against mouse L1210 cells xenografted in DBA/2J mouse assessed as survival at 30 mg/kg, ip administered 3 times on day 1, 5 and 9 postimplantation. Type of data set: functional, organism-based. In outline: as §1
Data set [22] deals with L1210. Put plainly: Antitumor activity against mouse L1210 cells xenografted in DBA/2J mouse assessed as survival at 60 mg/kg, ip administered 3 times on day 1, 5 and 9 postimplantation. The format is functional, organism-based. In short, it runs like this:
as §1

Data set [23] deals with L1210. The data set is described as follows: Antitumor activity against mouse L1210 cells xenografted in DBA/2J mouse assessed as survival at 200 mg/kg, ip administered 3 times on day 1, 5 and 9 postimplantation. The format is functional, organism-based. In short, it runs like this: as §1
Data set [24] is described as follows: Chemical stability of the compound in phosphate buffer of pH 7 assessed as half life. Type of data set: physicochemical. In short, it runs like this: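 The compound was held in pH 7.0 phosphate buffer for up to 72 h. Cleavage was followed as release of CBI-indole2, and the half-life was estimated from this.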

The structures appear in SMILES notation. Calls of active or inactive are those of the source. The rule behind the calls is not given here.

For the compound `NC(=O)NOc1cc2c(c3ccccc13)[C@H](CCl)CN2C(=O)c1cc2cc(NC(=O)c3cc4ccccc4[nH]3)ccc2[nH]1`, in [1], the IC50 was found to be 1.1 nM. Besides, the Time in data set [2] is 33 days; in data set [3], 29 days; in [4], 39 days; in [5] it was 71 days. Besides, the T/C worked out at 133% in [6], 177% in data set [7], 323% in [8] and 152% in [11]. Besides, the outcome in [9] and in data set [10] was inactive.
`CC(C)(C)OC(=O)NOc1cc2c(c3ccccc13)[C@H](CCl)CN2C(=O)c1cc2cc(NC(=O)c3cc4ccccc4[nH]3)ccc2[nH]1` yielded an IC50 in data set [1] of 0.1 nM. In addition, the Time in data set [12] is 50 days; in data set [13] it was 58 days; in [14], 69 days; in data set [2] it was 86 days. In addition, the T/C in [15] was 225%; in data set [16], 265%; in data set [17], 315%; in [11], 389%.
`CC(C)(C)OC(=O)NOc1cc2c(c3ccccc13)[C@@H](CCl)CN2C(=O)c1cc2cc(NC(=O)c3cc4ccccc4[nH]3)ccc2[nH]1` had an IC50 in data set [1] of 4 nM.
The compound `NC(=O)NOc1cc2c(c3ccccc13)[C@@H](CCl)CN2C(=O)c1cc2cc(NC(=O)c3cc4ccccc4[nH]3)ccc2[nH]1` showed an IC50 in [1] of 30 nM.
In [1], `COC(=O)NOc1cc2c(c3ccccc13)[C@@H](CCl)CN2C(=O)c1cc2cc(NC(=O)c3cc4ccccc4[nH]3)ccc2[nH]1` showed an IC50 of 9 nM.
Compound `CC(C)(C)C(=O)NOc1cc2c(c3ccccc13)[C@@H](CCl)CN2C(=O)c1cc2cc(NC(=O)c3cc4ccccc4[nH]3)ccc2[nH]1` returned an IC50 in [1] of 3.5 nM.
The same measure, in the same setting: the same measure for `O=C(Nc1ccc2[nH]c(C(=O)N3C[C@H](CCl)c4c3cc(O)c3ccccc43)cc2c1)c1cc2ccccc2[nH]1`: 0.9 nM.
For the compound `COC(=O)NOc1cc2c(c3ccccc13)[C@H](CCl)CN2C(=O)c1cc2cc(NC(=O)c3cc4ccccc4[nH]3)ccc2[nH]1`, the IC50 in data set [1] was determined as 0.5 nM. In addition, the Time is 24 days in data set [12]; 29 days in [13]; 28 days in [14]; 27 days in [2]; 32 days in data set [18]. For the same compound, the T/C is 110% in data set [15]; 133% in data set [16]; 145% in [19]; 126% in data set [17]; 122% in data set [11]. For the same compound, the outcome in data set [10], in [20], in data set [21], in data set [22] and in [23] was inactive.
Compound `CN(Oc1cc2c(c3ccccc13)[C@H](CCl)CN2C(=O)c1cc2cc(NC(=O)c3cc4ccccc4[nH]3)ccc2[nH]1)C(=O)OC(C)(C)C` showed an IC50 in data set [1] of 0.9 nM.
`CC(C)(C)C(=O)NOc1cc2c(c3ccccc13)[C@H](CCl)CN2C(=O)c1cc2cc(NC(=O)c3cc4ccccc4[nH]3)ccc2[nH]1` displayed an IC50 in data set [1] of 0.08 nM. In addition, the half-life in [24] was 6 h.
`CN(Oc1cc2c(c3ccccc13)[C@@H](CCl)CN2C(=O)c1cc2cc(NC(=O)c3cc4ccccc4[nH]3)ccc2[nH]1)C(=O)OC(C)(C)C` returned an IC50 in data set [1] of 30 nM.
Regarding `O=C(Nc1ccc2[nH]c(C(=O)N3C[C@@H](CCl)c4c3cc(O)c3ccccc43)cc2c1)c1cc2ccccc2[nH]1` [SECO-CBI-INDOLE], the IC50 in data set [1] turned out to be 0.03 nM. The Time in [12] turned out to be 42 days; in data set [13], 51 days; in data set [14] it was 78 days; in data set [2], 73 days. Also, the T/C was found to be 192% in data set [15], 230% in data set [16], 352% in data set [17] and 333% in data set [11].
In the case of `COc1c(O)c2c(c3cc(C(=O)N4CCc5c4c(O)c(OC)c4[nH]c(C(=O)N6C[C@H]7C[C@@]78C6=CC(=O)c6[nH]cc(C)c68)cc54)[nH]c13)CCN2C(N)=O` [(+)-CC-1065], the IC50 in data set [1] is 0.02 nM.

In general, IC50 refers to the midpoint of a concentration-inhibition curve. Low values mean higher potency, high ones lower potency. By T/C is commonly meant the ratio of treated to control. What is called half-life is the time in which the quantity being followed falls by half.
